# Screening data (PubChem)
# The list is not random: actives were taken first. Their share in the collection is about 3%.
# HNF4A DNA FP: change in binding of human HNF4 alpha to DNA | P41235 | HNF4a-FITC DNA binding, fluorescence polarization, 1 h | activity change, % at 10 µM | 0.3% of 360,000 active; in the data active means activity change above about 30%, passing the limit was not always enough
# Target sequence (P41235 whole entry, looked up): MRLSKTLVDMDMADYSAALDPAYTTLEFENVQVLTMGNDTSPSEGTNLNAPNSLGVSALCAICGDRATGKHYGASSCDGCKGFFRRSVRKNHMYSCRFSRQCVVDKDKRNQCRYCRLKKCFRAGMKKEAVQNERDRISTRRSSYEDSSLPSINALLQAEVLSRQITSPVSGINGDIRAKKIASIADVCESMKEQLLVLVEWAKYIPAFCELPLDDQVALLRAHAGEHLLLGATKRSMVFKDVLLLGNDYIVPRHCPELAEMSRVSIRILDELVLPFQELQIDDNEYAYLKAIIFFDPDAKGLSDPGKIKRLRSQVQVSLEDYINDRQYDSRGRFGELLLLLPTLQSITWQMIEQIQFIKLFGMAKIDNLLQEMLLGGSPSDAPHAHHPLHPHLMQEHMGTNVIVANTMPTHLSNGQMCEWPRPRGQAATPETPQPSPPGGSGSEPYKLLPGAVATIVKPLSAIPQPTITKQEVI
# SENP1 FRET inh: SENP1 (human) catalytic domain inhibition. inhibition, % at 10 µM. recombinant SENP1 catalytic domain, CyPet-SUMO1-YPet FRET cleavage. Q9P0U3. 0.21% of 360,000 active. AID 624204;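 active means inhibition at least 30% at 10 µM, raw YFP signal under a set limit, fluorescence ratio 0.5 to 1.5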
#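 Material: hSENP1 catalytic domain, recombinant; medium: Tris pH 8 with BME, BSA, NP40 and catalase; compound: single concentration of 10 µM compound, 0.5% DMSO final; technique: FRET read of cyan and yellow fluorescence; timing: 50 min enzyme reaction, room temperature, light-protected; reagent: SFCypet-SUMO1-SFYpet substrate at 25 nM; control set: no-enzyme low, enzyme-DMSO high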
# H9c2 protect: myocardial damage modulation in H9c2 cells; H9c2 cardiomyocytes, H2O2 injury protection, ATPLite, 2 h; protection from H2O2 cell death, % at 20 µM; 0.63% of 360,000 active; AID 588492;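 active means compounds giving at least 50% protection of heart cells from peroxide-induced death in the single-dose screen, raw or plate-pattern-corrected value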
# DSG3 Ab inh: blocks pemphigus antibody binding to human desmoglein-3; P32926; DSG3-coupled beads, scFv-anti-DSG3-GFP binding, flow cytometry; active compounds read low; binding (percent of control), % at 10 µM; 0.48% of 310,000 active;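 active means binding more than 3 SD below its plate's average and above zero; inconclusive means below that plate limit but binding exactly zero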;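 further: hits lower antibody fragment binding to DSG3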
# Exocytosis inh: lytic granule exocytosis inhibition | inhibition, % at 10 µM | TALL-104 LAMP-1 surface exposure, flow cytometry; cells stimulated with thapsigargin and PMA | 0.66% of 360,000 active | AID 651702;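 active means inhibition above about 55%, limit read from the data; inconclusive means no clear call, values can overlap the other calls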
# Myeloid diff 2: compounds promoting myeloid differentiation | calls only at 10 µM | AID 624256 | 1% of 360,000 active | ER-HoxA9 myeloid progenitors, lysozyme-GFP differentiation, flow cytometry;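 active means normalized GFP-positive differentiation at or above the plate's own cutoff, the solvent-only control mean plus 3 SD; inconclusive means no clear call, values can overlap the other calls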;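 further: cells exposed to compound for four days before flow analysis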
# Myeloid diff CP1: promotes myeloid progenitor differentiation. shares compounds with Myeloid diff 2. ER-HoxA9 myeloid progenitors, GFP/Mac1 double-positive flow. calls only. 2% of 2,300 active;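 active means share of green or green-and-red cells above 9 and 9% in run 1 or 4 and 3% in run 2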
# GFP autofluor: flagged as fluorescent in myeloid differentiation counter-screen; shares compounds with Myeloid diff 2; ER-HoxA9 myeloid progenitors, no estrogen, GFP autofluorescence flow cytometry; vehicle wells 0%, positive control 100%; fluorescence response, % (no concentration beside the values); 7.4% of 2,300 active; AID 651707;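 active means over 5% cells positive for green fluorescent reporter, or over 2% positive for both it and APC stain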
# Calls only; 0 = inactive; ? = inconclusive; - = no result shown; + = active, no number.
SMILES,HNF4A DNA FP,SENP1 FRET inh,H9c2 protect,DSG3 Ab inh,Exocytosis inh,Myeloid diff 2,Myeloid diff CP1,GFP autofluor
CCC/C=C1/CCCOC(C(=O)NCc2ccc(C)o2)(C(F)(F)F)C1 (centres undefined),0,0,0,0,0,+,0,0
Cc1cc(/C=N/NC(=O)c2ccc(O)cc2)c(C)n1C1CC1,0,0,0,0,0,0,-,-
COc1cc2nc(NC(=O)c3ccc(F)cc3Cl)sc(=O)c2cc1OC,0,0,0,0,0,0,-,-
CCCCc1c(O)nc(SCC(=O)N2CCOCC2)n(-c2ccc(C)cc2)c1=O,0,0,0,0,0,0,-,-
OC(CNCCCN1CCCCC1)COc1ccccc1 (centres undefined),0,0,0,0,0,+,0,0
CCC(C)Sc1ccc(-c2nc3cnccn3c2NC2CCCCC2)cc1 (centres undefined),0,0,0,-,0,0,-,-
COc1ccc(C(=O)COC(=O)c2cnc(C)cn2)cc1OC,0,0,0,0,0,0,0,0
CCOc1ccc(-n2c(SCC(=O)Nc3cc(C)on3)nnc2-c2c[nH]c3ccccc23)cc1,0,0,0,0,0,0,-,-
COc1ccc(-n2nc(C(=O)NCC(=O)NCCN(C)C)c3ccccc3c2=O)cc1,0,0,0,0,0,0,-,-
COc1ccc(NC(=O)CSc2nnc(Cc3cccs3)n2C)cc1,0,0,0,0,0,0,-,-
CCOC(=O)N1CCN(C(=O)C2CCC(=O)N(Cc3ccc(Cl)cc3)C2)CC1 (centres undefined),0,0,0,0,0,0,-,-
Cn1cnnc1Sc1nc2ccccc2nc1NS(=O)(=O)c1ccccc1,0,0,0,0,0,0,0,0
ClCCn1cnc2c(SCc3ccccc3Cl)ncnc21,0,0,0,0,0,0,0,0
COc1ccccc1OCCn1c(=O)oc2ccc(C)cc21,0,0,0,0,0,+,0,0
COc1ccc(/C=N/NC(=O)c2ccc(COc3cccc4cccnc34)cc2)cc1O,0,0,0,0,0,0,-,-
COc1ccc(N2CCN(C(=O)c3ccc(NS(=O)(=O)c4cccc(F)c4)cc3)CC2)cc1,0,0,0,0,0,0,0,0
COc1ccc(N2CCN(C(=O)c3ccc(C)c(Cl)c3)CC2)cc1,0,0,0,-,0,0,0,0
Cc1ccc(O)c(NC(=O)c2cc(-c3ccccc3)on2)c1,0,0,0,0,0,+,0,0
CCOC(=O)C1=C(CCc2ccccc2)NC(=O)NC1c1ccc(Br)cc1 (centres undefined),0,0,0,0,0,0,-,-
O=C(C[C@H]1C=C[C@@H](NS(=O)(=O)c2ccccc2)[C@@H](CO)O1)NCc1ccc(Cl)c(Cl)c1,0,0,-,-,0,0,-,-
CC(NC(=O)C12CC3CC(CC(C3)C1)C2)C(=O)N/N=C/C1=C(N2CCOCC2)C(=C\c2ccccc2)/CC1 (centres undefined),0,0,0,0,0,0,-,-
CN(CC(=O)Nc1ccccc1Cl)C(=O)COC(=O)C1=COCCO1,0,0,0,0,0,0,-,-
CC(=O)O[C@]1(C(C)=O)CC[C@H]2[C@@H]3C=C(Cl)C4=CC(=O)[C@@H]5C[C@@H]5[C@]4(C)[C@H]3CC[C@@]21C,0,0,0,0,0,0,-,-
CCOC(=O)c1ccc(NC(=O)C(CC)(CC)C(=O)OCC)cc1,0,0,0,0,0,0,0,0
CC(C)n1cc(CN2CCC(C(=O)Nc3cccc(-c4cccc(Cl)c4)c3)CC2)cn1,0,0,0,0,0,+,0,0
SMILES,HNF4A DNA FP,SENP1 FRET inh,H9c2 protect,DSG3 Ab inh,Exocytosis inh,Myeloid diff 2,Myeloid diff CP1,GFP autofluor
CCOc1ccc(NC(=O)c2ccc(NC(=O)Cc3n[nH]c(=O)c4ccccc34)cc2)cc1,0,0,0,0,0,0,-,-
CC(C)CC(=O)NC(NC(=S)Nc1ccccc1)C(Cl)(Cl)Cl (centres undefined),0,0,0,0,0,0,0,0
C/C(=N/NC(=O)CN(c1ccccc1)S(=O)(=O)c1ccccc1)c1ccccc1O,0,0,0,0,0,0,0,0
Cc1cc(C)c(C#N)c(SCCS(=O)(=O)c2ccc(Cl)cc2)n1,0,0,0,0,0,0,-,-
CCCCCCCC(=O)NNC(=O)c1ccc(F)cc1,0,0,0,0,0,0,0,0
Cc1cccc(NC(=O)c2ccccc2SCc2ccc(F)cc2)n1,0,0,0,0,0,+,0,0
COc1ccc([C@H]2[C@H](C(=O)OC(C)(C)C)N3N=Cc4ccccc4C3C23C(=O)c2ccccc2C3=O)c(OC)c1 (some centres undefined),0,0,0,0,0,0,-,-
CCCCn1c(SCC(=O)c2ccc(O)cc2O)nc2cc(S(N)(=O)=O)ccc21,0,0,0,0,0,0,-,-
COc1cc2c(=O)n(Cc3ccccc3)c(=O)n(CC(=O)NCCc3ccccc3)c2cc1OC,0,0,0,0,0,+,0,0
CC(=O)Nc1cccc(-c2ccnc3c2CC(C)(C(=O)NCc2cccc(Cl)c2)O3)c1 (centres undefined),0,0,0,-,0,0,-,-
CCOc1ccc(/C=C/C(=O)N2CCOCC2)cc1OC,0,0,0,0,0,0,-,-
O=C1CCC[C@@H]2Cc3nc4ccc(Cl)cc4cc3[C@@H]3CCN1[C@H]23,0,0,0,0,0,0,-,-
CN(C(=O)COc1ccc([N+](=O)[O-])cc1)C1CCS(=O)(=O)C1 (centres undefined),0,0,0,0,0,0,-,-
CCOc1ccc(NC(=O)c2ccc(CNc3c(NC4CCCCC4)c(=O)c3=O)cc2)cc1,0,0,0,0,0,0,-,-
Cc1cc2cc(CNS(=O)(=O)c3ccc4ccccc4c3)ccc2n1C,0,0,0,0,0,0,-,-
CCCNC(=O)NC1CCCc2ccccc21 (centres undefined),0,0,0,0,0,0,-,-
N#C/C(=C\Nc1ccc2c(c1)OCCO2)c1nc(-c2ccccc2)cs1,0,0,0,0,0,0,-,-
CCOC(=O)C1=C(C)N=c2s/c(=C\c3ccc(OCC(=O)O)cc3)c(=O)n2C1c1ccccc1 (centres undefined),0,0,0,0,0,0,-,-
CCCCn1c(SCC(=O)N2CCC(C)CC2)nc2cc(S(N)(=O)=O)ccc21,0,0,0,0,0,+,0,0
O=C(Nc1cccc(Cl)c1)c1ccc2c(c1)SC1=NS(=O)(=O)CCN12,0,0,0,0,0,0,-,-
CC(CCc1ccccn1)C(=O)c1ccccc1 (centres undefined),0,0,0,0,0,0,-,-
O=C(O)c1ccccc1Nc1ccc([N+](=O)[O-])cc1,0,0,0,0,0,0,+,0
COc1ccccc1-n1cnnc1SC(C)C(=O)NCC1CCCO1 (centres undefined),0,0,0,0,0,0,-,-
